Experimental data: ChEMBL document CHEMBL1687762, “Aerosol therapy with colistin methanesulfonate: a biopharmaceutical issue illustrated in rats” (Antimicrob Agents Chemother, 2010)

Columns and labels:
[1] = test system: Rattus norvegicus; assay: Volume of distribution at steady state in Sprague-Dawley rat at 15 mg/kg, iv; type: ADME, organism-based; design: dose 15 mg/kg, route intravenous; conditions: in vivo
How it was run: (§1)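 CMS in 0.9% NaCl, 15 mg/kg, was given as an i.v. bolus through a femoral vein catheter to fasted male Sprague-Dawley rats (n=6). Arterial plasma was drawn at 0–180 min. CMS (measured as colistin after acid hydrolysis) and colistin were quantified by LC-MS/MS. Individual noncompartmental analysis; Vss = dose × AUMC / AUC².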

[2] = test system: Rattus norvegicus; assay: Half life in Sprague-Dawley rat at 15 mg/kg, iv; type: ADME, organism-based; design: dose 15 mg/kg, route intravenous; conditions: in vivo; how it was run: as §1
[3] = test system: Rattus norvegicus; assay: Half life in Sprague-Dawley rat assessed as Colistin level at 15 mg/kg, iv; type: ADME, organism-based; design: dose 15 mg/kg, route intravenous; conditions: in vivo; how it was run: as §1
[4] = test system: Rattus norvegicus; assay: AUC in Sprague-Dawley rat at 15 mg/kg, iv; type: ADME, organism-based, Plasma; design: dose 15 mg/kg, route intravenous; conditions: in vivo; how it was run: as §1
[5] = test system: Rattus norvegicus; assay: AUC in Sprague-Dawley rat assessed as Colistin level at 15 mg/kg, iv; type: ADME, organism-based, Plasma; design: dose 15 mg/kg, route intravenous; conditions: in vivo; how it was run: as §1
[6] = test system: Rattus norvegicus; assay: Half life in Sprague-Dawley rat at 15 mg/kg administered via intratracheal nebulization; type: ADME, organism-based; design: dose 15 mg/kg, route endotracheal; conditions: in vivo, inhaled_or_intranasal
How it was run: (§2)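 Male Sprague-Dawley rats (280–350 g) were fasted 12 h, with a femoral catheter implanted the day before. Under isoflurane, 100 µl of CMS at 50 mg/ml in 0.4% NaCl (15 mg/kg) was sprayed intratracheally with a MicroSprayer (n=5). Arterial plasma was sampled from 0 to 300 min. CMS (after sulfuric acid hydrolysis) and colistin were measured by LC-MS/MS. Noncompartmental analysis: trapezoidal AUC, terminal log-linear half-life.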

[7] = test system: Rattus norvegicus; assay: Half life in Sprague-Dawley rat assessed as Colistin level at 15 mg/kg administered via intratracheal nebulization; type: ADME, organism-based; design: dose 15 mg/kg, route endotracheal; conditions: in vivo, inhaled_or_intranasal; how it was run: as §2
[8] = test system: Rattus norvegicus; assay: AUC in Sprague-Dawley rat at 15 mg/kg administered via intratracheal nebulization; type: ADME, organism-based, Plasma; design: dose 15 mg/kg, route endotracheal; conditions: in vivo, inhaled_or_intranasal; how it was run: as §2
[9] = test system: Rattus norvegicus; assay: AUC in Sprague-Dawley rat assessed as Colistin level at 15 mg/kg administered via intratracheal nebulization; type: ADME, organism-based, Plasma; design: dose 15 mg/kg, route endotracheal; conditions: in vivo, inhaled_or_intranasal; how it was run: as §2
[10] = test system: Rattus norvegicus; assay: Cmax in Sprague-Dawley rat at 15 mg/kg administered via intratracheal nebulization; type: ADME, organism-based; design: dose 15 mg/kg, route endotracheal; conditions: in vivo, inhaled_or_intranasal; how it was run: as §2
[11] = test system: Rattus norvegicus; assay: Bioavailability in Sprague-Dawley rat at 15 mg/kg administered via intratracheal nebulization; type: ADME, organism-based; conditions: in vivo, inhaled_or_intranasal
How it was run: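 CMS bioavailability after intratracheal nebulization in rats (15 mg/kg) was taken as the mean CMS plasma AUC after nebulization divided by the mean CMS AUC after i.v. dosing at the same dose. It is reported as an average value.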

COLISTIMETHATE SODIUM
Vdss [1]: 0.33 L/kg | t1/2 [2]: 22 min | t1/2 [3]: 35.5 min | AUC [4]: 1079 µg·min/mL | AUC [5]: 160 µg·min/mL | t1/2 [6]: 21 min | t1/2 [7]: 63.6 min | AUC [8]: 756 µg·min/mL | AUC [9]: 607 µg·min/mL | Cmax [10]: 5.6 µg/mL | F [11]: 70%
